Series [1] has as its system Influenza A virus. Put plainly: Antiviral activity against Influenza virus A/Puerto Rico/8/34 H1N1 infected in dog MDCK cells incubated at 6 hrs post-infection measured after 24 hrs by hemagglutininating unit assay relative to control. The class given is functional, organism-based. Conditions: A/Puerto Rico/8/1934(H1N1). A digest of the protocol:
(§1)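 Treatment of PR8-infected MDCK cells started at 2, 4, 6 or 8 h p.i. and compound stayed in the medium through 24 h p.i. Virus yield in the supernatant was read by HAU at 24 h p.i. as a percentage of DMSO-treated control infected cells. Means of two experiments, each in duplicate.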

In series [2] the test system is MDCK. Description: Cytotoxicity against dog MDCK cells assessed as loss of cell viability incubated for 24 hrs followed by compound wash out measured after 24 hrs by trypan blue exclusion assay. It counts as cell-based, Canis lupus familiaris. A digest of the protocol: (§2)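 Confluent MDCK monolayers plated at 2×10^5/ml were treated after 24 h with compound at 5–40 μg/ml and incubated a further 24 h. Assessed by microscopic examination of morphology, Trypan blue exclusion for viability, and cell counts for multiplication rate.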

Series [3] relates to MDCK. Put plainly: Restoration of GSH level in dog MDCK cells infected with Influenza virus A/Puerto Rico/8/34 H1N1 assessed as viral protein localization on peri-nuclear zone measured at 24 hrs post-infection by immunofluorescence assay. The class given is functional, cell-based. The note with it: Canis lupus familiaris.
The test system of series [4] is Influenza A virus. Description: Antiviral activity against Influenza virus A/Puerto Rico/8/34 H1N1 infected in dog MDCK cells incubated overnight prior to infection followed by compound washout by hemagglutininating unit assay. It counts as functional, organism-based. The note with it: A/Puerto Rico/8/1934(H1N1). A digest of the protocol:
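Timing variants, each read by HAU of virus yield from MDCK cells: PR8 stock preincubated 1 h with compound before infection; compound present only during the 1 h adsorption; or cells pretreated overnight with washout just before viral challenge.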

Series [5] concerns MDCK. Description: Inhibition of PKC/p38MAPK-mediated nuclear-cytoplasmic viral nucleoprotein export in dog MDCK cells infected with Influenza virus A/Puerto Rico/8/34 H1N1 assessed as increase in nucleoprotein level in nucleus measured at 8 hrs post-infection by Western blot analysis. It counts as cell-based. Conditions: Canis lupus familiaris. A digest of the protocol: (§3)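 Cytosolic and nuclear extracts from treated and untreated infected MDCK cells were run on SDS-PAGE and immunoblotted with anti-NP antibodies. Blots were stripped and reprobed for α-tubulin (cytosol) or lamin A/C (nucleus). Densitometry is given as the NP/tubulin or NP/lamin ratio; one representative experiment of three.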
Background: In western blotting, separated proteins are transferred to a membrane and probed.

The target of series [6] is T1, Protein kinase C (PKC) (Homo sapiens) (UniProt O94806+P41743+P17252+P05129+Q05655+P05771+Q05513+Q02156+P24723+Q15139+Q04759). Put plainly: Inhibition of PKC-mediated ERK2 phosphorylation in human NCI-H292 cells infected with Influenza virus A/Puerto Rico/8/34 H1N1 measured at 6 hrs post-infection by immunoblotting analysis. The class given is cell-based. The gist of the method:
(§4)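 NCI-H292 cells, mock- or PR8-infected at 1 M.O.I., were treated and lysed 6 h p.i. Lysates were run on 10% SDS–PAGE and blotted with rabbit anti-phospho-PKD, -ERK1/2, -p38MAPK or -JNK antibodies. Membranes were then stripped and reprobed for the corresponding total proteins.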

Series [7] concerns Influenza A virus. Description: Antiviral activity against Influenza virus A/Puerto Rico/8/34 H1N1 infected in dog MDCK cells incubated at 4 hrs post-infection measured after 24 hrs by hemagglutininating unit assay relative to control. It counts as functional, A/Puerto Rico/8/1934(H1N1). The gist of the method: as §1
Series [8] concerns Influenza A virus. Description: Antiviral activity against Influenza virus A/Puerto Rico/8/34 H1N1 infected in dog MDCK cells incubated for 1 hr post-infection followed by compound washout by hemagglutininating unit assay. It counts as functional, organism-based. The note with it: A/Puerto Rico/8/1934(H1N1).
Series [9] has as its system Influenza A virus. Description: Antiviral activity against Influenza virus A/Puerto Rico/8/34 H1N1 infected in dog MDCK cells incubated at 1 hr post-infection measured after 24 hrs by hemagglutininating unit assay. It counts as functional, organism-based. Conditions: A/Puerto Rico/8/1934(H1N1). The gist of the method:
(§5)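 MDCK cells infected with PR8; 1 h after adsorption they were washed, and compound (5–20 μg/ml) or DMSO was added and kept on throughout. Virus released into the supernatant was titrated by HAU assay 24 h p.i. Yield is a percentage of control infected cells given 0.02% DMSO. Means of four experiments, each in duplicate.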

Series [10] has as its system MDCK. Description: Cytotoxicity against dog MDCK cells assessed as morphological alterations incubated for 24 hrs followed by compound wash out measured after 24 hrs by microscopic analysis. The class given is cell-based, Canis lupus familiaris. A digest of the protocol: as §2
For series [11], the system named is Influenza A virus. Description: Antiviral activity against Influenza virus A/Puerto Rico/8/34 H1N1 infected in dog MDCK cells incubated at 2 hrs post-infection measured after 24 hrs by hemagglutininating unit assay relative to control. The class given is functional, A/Puerto Rico/8/1934(H1N1). The gist of the method:
as §1

Series [12] has as its target T1, Protein kinase C (PKC) (Homo sapiens). Put plainly: Inhibition of PKC-mediated p38MAPK phosphorylation in human NCI-H292 cells infected with Influenza virus A/Puerto Rico/8/34 H1N1 measured at 6 hrs post-infection by immunoblotting analysis. The class given is cell-based. A digest of the protocol: as §4
In series [13] the test system is Influenza A virus. Put plainly: Downregulation of HA protein expression in Influenza virus A/Puerto Rico/8/34 H1N1 infected in dog MDCK cells measured at 24 hrs post-infection. The note with it: A/Puerto Rico/8/1934(H1N1). The class given is functional, organism-based. The gist of the method: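 PR8-infected MDCK cells, untreated or treated, were lysed at 24 h. Homogenates were run on 12% gels under reducing conditions, blotted to nitrocellulose and probed with goat polyclonal anti-influenza antibodies. Densitometry was expressed as the ratio of each viral protein to actin, relative to untreated infected cells.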

Series [14] concerns MDCK. Description: Restoration of GSH level in dog MDCK cells infected with Influenza virus A/Puerto Rico/8/34 H1N1 measured at 24 hrs post-infection by DTNB-based colometric assay. The class given is functional, cell-based. The note with it: Canis lupus familiaris. A digest of the protocol:
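MDCK cells, infected or mock-infected and treated, were assayed for intracellular GSH and GSSG with a glutathione assay kit at 24 h p.i. Results are in nmol per mg protein, as the mean of two experiments each in duplicate, compared against mock-infected cells.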

For series [15], the system named is MDCK. Description: Restoration of GSH level in dog MDCK cells infected with Influenza virus A/Puerto Rico/8/34 H1N1 assessed as impairment of viral protein localization on plasma membrane measured at 24 hrs post-infection by immunofluorescence assay. Conditions: Canis lupus familiaris. The class given is functional, cell-based.
In series [16] the test system is MDCK. Description: Cytotoxicity against dog MDCK cells assessed as modification of cell multiplication rate incubated for 24 hrs followed by compound wash out measured after 24 hrs by cell counting analysis. It counts as cell-based, Canis lupus familiaris. A digest of the protocol:
as §2

The target of series [17] is T1, Protein kinase C (PKC) (Homo sapiens). Description: Inhibition of PKC-mediated JNK phosphorylation in human NCI-H292 cells infected with Influenza virus A/Puerto Rico/8/34 H1N1 measured at 6 hrs post-infection by immunoblotting analysis. The class given is cell-based. A digest of the protocol: as §4
The target is the same in series [18]. Description: Inhibition of PKC-mediated PKD phosphorylation in human NCI-H292 cells infected with Influenza virus A/Puerto Rico/8/34 H1N1 measured at 6 hrs post-infection by immunoblotting analysis. It counts as cell-based. A digest of the protocol: as §4
The test system of series [19] is MDCK. Description: Inhibition of PKC/p38MAPK-mediated nuclear-cytoplasmic viral nucleoprotein export in dog MDCK cells infected with Influenza virus A/Puerto Rico/8/34 H1N1 assessed as decrease in nucleoprotein level in cytoplasm measured at 8 hrs post-infection by Western blot analysis. Conditions: Canis lupus familiaris. The class given is cell-based. The gist of the method: as §3

The subject of series [20] is Influenza A virus. Description: Antiviral activity against Influenza virus A/Puerto Rico/8/34 H1N1 infected in dog MDCK cells incubated at 8 hrs post-infection measured after 24 hrs by hemagglutininating unit assay relative to control. The note with it: A/Puerto Rico/8/1934(H1N1). The class given is functional, organism-based. The gist of the method:
as §1

Series [21] relates to Influenza A virus. Put plainly: Antiviral activity against Influenza virus A/Puerto Rico/8/34 H1N1 infected in dog MDCK cells assessed as inhibition of viral replication at 20 ug/mL incubated at 1 hr post-infection measured after 24 hrs by hemagglutininating unit assay relative to control. Conditions: A/Puerto Rico/8/1934(H1N1). It counts as functional. A digest of the protocol:
as §5

Molecules are shown by their SMILES. The source made the active and inactive calls. The calls are words filed in the database; no cut-off is given here.

As a reminder, the inhibition is the percentage by which the read-out fell short of the control. Turning to `O=C(/C=C/c1ccc(O)cc1)c1ccc(O)cc1O` [ISOLIQUIRITIGENIN], the result in the series with Influenza A virus [1], with MDCK [3], in the series with Influenza A virus [13], with MDCK [14] and in the series with MDCK [15] was Active. Also, the Activity entry was “Non-toxic” in the series with MDCK [2]; 79% in the series with Influenza A virus [7]; “Dose-dependent effect” with Influenza A virus [9]; “Non-toxic” in the series with MDCK [10]; 79% with Influenza A virus [11]; “Non-toxic” with MDCK [16]. In addition, the outcome in the series with Influenza A virus [4], with Influenza A virus [8] and with Influenza A virus [20] was inactive. Further, the inhibition entry (in the series with MDCK [5]; in [12]; in series [17]; in series [18]; in the series with MDCK [19]; with Influenza A virus [21]) was “Active” in each case. Moreover, in [6], the inhibition entry is “inactive”.
Take `O=C1/C(=C/c2ccc(O)c(O)c2)COC/C1=C\c1ccc(O)c(O)c1`: the outcome in the series with Influenza A virus [1], with MDCK [3], with Influenza A virus [13], in the series with MDCK [14] and in the series on MDCK [15] was Active. The Activity entry with MDCK [2] is “Non-toxic”; in the series on Influenza A virus [7], 79%; with Influenza A virus [9], “Dose-dependent effect”; in the series on MDCK [10] it was “Non-toxic”; with Influenza A virus [11], 79%; with MDCK [16], “Non-toxic”. The result in the series with Influenza A virus [4], in the series with Influenza A virus [8] and in the series on Influenza A virus [20] was inactive. For the same compound, the inhibition result (in the series on MDCK [5]; in series [12]; in series [17]; in [18]; in the series with MDCK [19]) was “Active” throughout. Further, in [6], the inhibition result is “inactive”. For the same compound, the inhibition at 20 µg/mL in the series with Influenza A virus [21] is 75%.

The values above are taken from ChEMBL document CHEMBL2146419, “Effects of polyphenol compounds on influenza A virus replication and definition of their mechanism of action” (Bioorg Med Chem, 2012).
